Data taken from paper PMC10888821 (bioRxiv, 2024).
Blank lines part the entries; values can stand above or below the compound they belong to. The star is where a group is joined. K(dnp) = lysine 2,4-dinitrophenyl (Nε-2,4-dinitrophenyl-lysine); Mca = COc1ccc2c(CC(=O)*)cc(=O)oc2c1

Experiments:
Sm20S β1 subunit [1] = molecular target: T1, Sm20S β1 subunit (Schistosoma mansoni, UniProt G4V926); assay: Inhibition of single-step enriched Sm20S, β1 substrate; type: biochemical
T1 sequence (G4V926 26-225): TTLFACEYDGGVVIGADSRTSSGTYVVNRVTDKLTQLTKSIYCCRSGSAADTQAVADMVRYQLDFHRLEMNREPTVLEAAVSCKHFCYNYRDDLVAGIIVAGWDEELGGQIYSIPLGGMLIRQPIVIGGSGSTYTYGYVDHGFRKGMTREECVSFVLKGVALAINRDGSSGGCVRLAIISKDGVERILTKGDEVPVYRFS
Summary of the method: (§1)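 Sm20S was single-step enriched: worm lysate in Tris/E-64 pH 7.5, ammonium sulfate precipitation at 30 and 60% saturation, then 100 kDa concentration. Assay buffer contained pepstatin, E-64 and AEBSF. Substrates were mca-VDQMDGW-K(dnp)-NH2 (β1), mca-FnKRR-K(dnp)-NH2 (β2) and FNKL-amc (β5), tested across test compound concentrations. Reads were at ex/em 320/400 (mca) or 340/460 (amc). Technical triplicates.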

[2] = tested on: 20S proteasome of three Schistosoma species; assay: Cross-species inhibition profile of schistosome lysates; type: biochemical, S. mansoni, S. haematobium, S. japonicum; conditions: lysates pre-incubated with 500 nM
Summary of the method: (§2)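 Extracts of S. haematobium (0.625 μg/μL), S. japonicum and S. mansoni (1.25 μg/μL each) were enriched by ammonium sulfate precipitation. Proteasome amount was normalized by labelling with 2 μM Me4BodipyFL-Ahx3Leu3VS (37°C, 3 h) and in-gel fluorescence. Extracts were preincubated 1 h with test compound (0.125% DMSO vehicle), then mixed with an equal volume of 20 μM β1/β2 mca substrate or 40 μM Z-FNKL-amc. Buffer: 100 mM Tris pH 7.5, 50 μM E-64, 1 mM AEBSF, 2 μM pepstatin, 0.03% SDS. Triplicate wells at 24°C.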

Sm20S β2 = assay: Sm20S pre-incubated with 10 μM inhibitor, assayed with mca-FnKRR-K; type: biochemical, Schistosoma mansoni; conditions: extended pre-incubation with 10 μM inhibitor
Summary of the method: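 Sm20S was pre-incubated with test compound, then assayed with mca-FnKRR-K(dnp) and Z-LRR-amc. Fluorescence was read at 24°C: ex/em 320/400 nm (mca) and 360/460 nm (amc). Technical triplicates.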

Sm20S β1 [3] = assay: Inhibition of Sm20S hydrolysis of mca-VDQMDGW-K; type: biochemical, Schistosoma mansoni
Sm20S β5 subunit [4] = molecular target: T2, Sm20S β5 subunit (Schistosoma mansoni, UniProt A0A5K4F079); assay: Dose-response assay of purified Sm20S with Suc-LLVY-amc; type: biochemical; conditions: 500 nM inhibitor
T2 sequence (A0A5K4F079 63-264): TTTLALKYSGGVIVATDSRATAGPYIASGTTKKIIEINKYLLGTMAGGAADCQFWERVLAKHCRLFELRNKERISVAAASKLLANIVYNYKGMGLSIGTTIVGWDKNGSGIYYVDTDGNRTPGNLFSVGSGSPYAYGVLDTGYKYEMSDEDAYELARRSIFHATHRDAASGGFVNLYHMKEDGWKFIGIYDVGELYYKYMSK
Summary of the method: (§3)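 Purified Sm20S was obtained from adult S. mansoni worms by ammonium sulfate precipitation, gel filtration and DEAE anion exchange. It was preincubated 15 min with test compound (20 μM to 9 nM, or 740 nM to 0.3 nM), then given 10 μM substrate: Suc-LLVY-amc (β5), Z-LLE-amc (β1) or Z-LRR-amc (β2). Maximum velocity over 8 sequential readings (RFU/sec) was normalized to 0.1% DMSO. Technical triplicates.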

Sm20S β1 subunit [5] = molecular target: T1, Sm20S β1 subunit; assay: Dose-response assay of purified Sm20S with Z-LLE-amc; type: biochemical
Summary of the method: as §3

Sm20S β5 subunit [6] = molecular target: T2, Sm20S β5 subunit; assay: Inhibition of single-step enriched Sm20S, β5 substrate; type: biochemical
Summary of the method: as §1

Sm20S β2 subunit [7] = molecular target: T3, Sm20S β2 subunit (Schistosoma mansoni, UniProt G4VSW3); assay: Inhibition of single-step enriched Sm20S, β2 substrate; type: biochemical
T3 sequence (G4VSW3 39-281): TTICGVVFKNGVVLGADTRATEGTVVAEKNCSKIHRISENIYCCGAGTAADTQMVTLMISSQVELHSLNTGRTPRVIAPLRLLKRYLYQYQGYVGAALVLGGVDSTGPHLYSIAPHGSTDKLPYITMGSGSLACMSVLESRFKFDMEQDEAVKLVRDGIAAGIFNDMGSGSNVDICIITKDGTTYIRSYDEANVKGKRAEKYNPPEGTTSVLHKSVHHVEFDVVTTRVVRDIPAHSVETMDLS
T3 sequence (UPI0001A6248C 1-194 partner): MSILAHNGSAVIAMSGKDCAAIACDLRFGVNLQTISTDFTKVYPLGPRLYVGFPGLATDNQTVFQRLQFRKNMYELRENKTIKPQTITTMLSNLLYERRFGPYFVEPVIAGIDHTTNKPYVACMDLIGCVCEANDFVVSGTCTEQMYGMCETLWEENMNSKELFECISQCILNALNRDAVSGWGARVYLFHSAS
Summary of the method: as §1

Sm20S β2 subunit [8] = molecular target: T3, Sm20S β2 subunit; assay: Dose-response assay of purified Sm20S with Z-LRR-amc; type: biochemical; conditions: read-out: inhibition of β2 subunit activity
Summary of the method: as §3

[9] = tested on: 20S proteasome β1 subunit of three Schistosoma species; assay: Proteasome inhibition in three Schistosoma species, β1 substrate; type: biochemical, S. mansoni, S. haematobium, S. japonicum; conditions: 500 nM, single-step enriched 20S, across the three species
Summary of the method: as §2

[10] = tested on: 20S proteasome β2 subunit of three Schistosoma species; assay: Proteasome inhibition in three Schistosoma species, β2 substrate; type: biochemical, S. mansoni, S. haematobium, S. japonicum
Summary of the method: as §2

[11] = tested on: 20S proteasome β5 subunit of three Schistosoma species; assay: Proteasome inhibition in three Schistosoma species, β5 substrate; type: biochemical, S. mansoni, S. haematobium, S. japonicum
Summary of the method: as §2

Sh20S β1 = assay: Proteasome inhibition in enriched extract, β1 substrate, S. haematobium; type: biochemical; conditions: 1 μM
Summary of the method: as §2

Sm20S β1 [12] = assay: Proteasome inhibition in enriched extract, β1 substrate, S. mansoni; type: biochemical; conditions: 1 μM
Summary of the method: as §2

Sj20S β1 = assay: Proteasome inhibition in enriched extract, β1 substrate, S. japonicum; type: biochemical; conditions: 1 μM
Summary of the method: as §2

Sm20S β5 subunit [13] = molecular target: T2, Sm20S β5 subunit; assay: Substrate hydrolysis by purified Sm20S, β5 substrates; type: biochemical
Summary of the method: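 Purified Sm20S (10 nM) was incubated with 2-fold serial dilutions of Ac-FNKL-amc or Suc-LLVY-amc. Hydrolysis was monitored at 24°C (ex/em 360/460 nm) and activity was compared as a function of substrate concentration. Technical triplicates.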

Sm20S β1 [14] = assay: Substrate hydrolysis by purified Sm20S, β1 substrates; type: biochemical, Schistosoma mansoni; conditions: between 16 and 250 μM substrate
[15] = 500 nM, single-step enriched 20S, across the three species

IC50 (Sm20S β1 subunit [1]): 0.04984 ± 0.00024 µM | inhibition of β5 subunit activity (Sm20S β5 subunit [4]): completely inactivated | inhibition of β1 subunit activity (Sm20S β1 subunit [5]; 500 nM inhibitor, Z-LLE-amc): completely inactivated | IC50 (Sm20S β5 subunit [6]): 0.018 ± 0.00205 µM | IC50 using the β2 substrate (Sm20S β2 subunit [7]; single-step enriched Sm20S, β2 substrate): did not inhibit | inhibition at 0.5 µM (Sm20S β2 subunit [8]): ~35%
Compound: CC(C)C[C@H](NC(=O)[C@H](Cc1ccccc1)NC(=O)c1cnccn1)B(O)O [BTZ, bortezomib]
cross-species subunit inhibition profile [2]: preferentially inhibited β1 and β5 | effect on Sm20S β2 activity (Sm20S β2): only partially inhibited | inhibition of mca-VDQMDGW-K(dnp) hydrolysis by Sm20S (Sm20S β1 [3]): inhibited

IC50 for the β1 subunit (Sm20S β1 subunit [1]; single-step enriched Sm20S, β1 substrate): not inhibitory | inhibition of β5 subunit activity (Sm20S β5 subunit [4]): completely inhibited | inhibition at 0.5 µM (Sm20S β1 subunit [5]; read-out: inhibition of β1 subunit activity): ~40% | IC50 (Sm20S β5 subunit [6]): 0.0025 ± 0.00051 µM | IC50 (Sm20S β2 subunit [7]): 0.288 ± 0.09 µM | inhibition at 0.5 µM (Sm20S β2 subunit [8]): ~40%
Compound: CC(C)C[C@H](NC(=O)[C@H](CCc1ccccc1)NC(=O)CN1CCOCC1)C(=O)N[C@@H](Cc1ccccc1)C(=O)N[C@@H](CC(C)C)C(=O)[C@@]1(C)CO1 [CFZ, carfilzomib]
cross-species subunit inhibition profile [2]: inhibited β5 and β2 more than β1 | effect on Sm20S β2 activity (Sm20S β2): inactivated

Compound: C[C@@]12OC(=O)[C@]1([C@@H](O)[C@@H]1C=CCCC1)NC(=O)[C@@H]2CCCl [MZB, marizomib]
reduction of β1 activity [9]: 61 to 34% | reduction of β2 activity [10, 15]: 66 to 48% | reduction of β5 activity [11, 15]: complete inactivation

Compound: CCCCCC(=O)N[C@@H](Cc1c[nH]c2ccccc12)C(=O)N[C@@H](Cc1c[nH]c2ccccc12)C(=O)N[C@@H](Cc1ccccc1)C(=O)[C@@]1(C)CO1 [carmaphycin-17]
inhibition of β2 subunits ([10]; 1 μM, three species): ~ 60% | decrease of Sh20S β1 activity (Sh20S β1): 20% | decrease of Sm20S β1 activity (Sm20S β1 [12]): 20% | inhibition of β5 subunits ([11]; 1 μM, three species): complete inhibition | reduction of Sj20S β1 activity (Sj20S β1): 47%

substrate concentration of maximal cleavage activity (Sm20S β5 subunit [13]): 25 µM | cleavage rate relative to Suc-LLVY-amc (Sm20S β5 subunit [13]; 25 μM substrate): ~ four-fold
Compound: Ac-FNKL-amc

Compound: mca-VDQMDGW-K(dnp)-NH2 (Mca-VDQMDGW-{K(dnp)-NH2}) [VDQMD*GW]
cleavage efficiency relative to LLE-amc (Sm20S β1 [14]): ~ 2 fold
